Reference: ChEMBL document CHEMBL1152267, “Peptides based on CcdB protein as novel inhibitors of bacterial topoisomerases” (Bioorg Med Chem Lett, 2008)
The source made the active and inactive calls. The calls are words filed in the database; no cut-off is given here.

Legend:
Escherichia coli [1] = test: Inhibition of Escherichia coli DNA-gyrase assessed as DNA supercoiling activity
In short: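 Peptide titrated into a fixed amount of enzyme and DNA. Gyrase at 3.4 nM with relaxed DNA substrate (500 ng), 37 °C for 1 h, which fully negatively supercoils the substrate without inhibitor. Value is IC100, the lowest peptide concentration giving complete inhibition of supercoiling.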

Escherichia coli [2] = test: Inhibition of Escherichia coli topoisomerase 4 assessed as DNA relaxation activity
In short: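 ATP-dependent relaxation assay. Topo IV at 5 nM with supercoiled DNA (400 ng) at 37 °C, with peptide titrated at fixed enzyme and DNA. Value is IC100, the minimum concentration completely inhibiting relaxation.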

SMILES	IC100 (Escherichia coli [1])	IC100 (Escherichia coli [2])	Activity (Escherichia coli [1])	Activity (Escherichia coli [2])
CC[C@H](C)[C@H](NC(=O)CNC(=O)[C@H](Cc1c[nH]c2ccccc12)NC(=O)[C@H](Cc1ccccc1)NC(=O)[C@H](CCSC)NC(=O)[C@H](CC(C)C)NC(=O)[C@H](CC(N)=O)NC(=O)[C@@H](NC(=O)[C@H](C)NC(=O)[C@H](CC(N)=O)NC(=O)[C@H](CCCCN)NC(=O)[C@@H](NC(=O)[C@H](CC(=O)O)NC(=O)[C@H](CC(N)=O)NC(=O)[C@H](CCC(=O)O)NC(=O)[C@H](CCCNC(=N)N)NC(=O)[C@H](Cc1cnc[nH]1)NC(=O)[C@H](CO)NC(=O)[C@H](CC(C)C)NC(=O)[C@H](CC(=O)O)NC(=O)[C@H](C)NC(=O)[C@@H](NC(=O)[C@H](CCC(=O)O)NC(=O)[C@H](CCC(=O)O)NC(=O)CNC(=O)[C@@H](NC(=O)[C@@H](NC(=O)[C@H](CO)NC(=O)[C@@H](NC(=O)[C@@H]1CCCN1C(=O)[C@@H](NC(=O)[C@H](CO)NC(=O)[C@H](C)NC(=O)[C@@H](N)CCSC)C(C)C)C(C)C)C(C)C)[C@@H](C)CC)C(C)C)[C@@H](C)CC)[C@@H](C)CC)C(=O)O			inactive	inactive
CC[C@H](C)[C@H](NC(=O)CNC(=O)[C@H](Cc1c[nH]c2ccccc12)NC(=O)[C@H](Cc1ccccc1)NC(=O)[C@H](CCSC)NC(=O)[C@H](CC(C)C)NC(=O)[C@H](CC(N)=O)NC(=O)[C@@H](NC(=O)[C@H](C)NC(=O)[C@H](CC(N)=O)NC(=O)[C@H](CCCCN)NC(=O)[C@@H](NC(=O)[C@H](CC(=O)O)NC(=O)[C@H](CC(N)=O)NC(=O)[C@H](CCC(=O)O)NC(=O)[C@H](CCCNC(=N)N)NC(=O)[C@H](Cc1cnc[nH]1)NC(=O)[C@H](CO)NC(=O)CCCCCNC(=O)[C@H](CC(C)C)NC(=O)[C@H](CCC(=O)O)NC(=O)[C@H](CCCNC(=N)N)NC(=O)[C@H](CO)NC(=O)[C@@H](NC(=O)[C@H](CCCCN)NC(=O)[C@H](CC(=O)O)NC(=O)[C@H](CO)NC(=O)[C@H](CC(C)C)NC(=O)[C@H](CC(C)C)NC(=O)[C@H](CCCNC(=N)N)NC(=O)CCCCCNC(=O)[C@H](CCCCN)NC(=O)[C@H](Cc1ccc(O)cc1)NC(=O)[C@@H](NC(=O)[C@H](Cc1ccc(O)cc1)NC(=O)[C@@H](NC(=O)[C@H](CCCCN)NC(=O)[C@H](Cc1ccccc1)NC(=O)[C@H](CCC(N)=O)NC(=O)[C@@H](N)CCSC)C(C)C)[C@@H](C)O)C(C)C)[C@@H](C)CC)[C@@H](C)CC)C(=O)O	10 µM	5 µM		
CC[C@H](C)[C@H](NC(=O)[C@H](CCC(=O)O)NC(=O)[C@H](Cc1c[nH]c2ccccc12)NC(=O)[C@H](Cc1ccccc1)NC(=O)[C@H](CCSC)NC(=O)[C@H](CC(C)C)NC(=O)[C@H](CC(N)=O)NC(=O)[C@@H](NC(=O)[C@H](C)NC(=O)[C@H](CC(N)=O)NC(=O)[C@H](CCCCN)NC(=O)[C@@H](NC(=O)[C@H](CC(=O)O)NC(=O)[C@H](CC(N)=O)NC(=O)[C@H](CCC(=O)O)NC(=O)[C@H](CCCNC(=N)N)NC(=O)[C@H](Cc1cnc[nH]1)NC(=O)[C@H](CO)NC(=O)CCCCCNC(=O)[C@H](CC(C)C)NC(=O)[C@H](CCC(=O)O)NC(=O)[C@H](CCCNC(=N)N)NC(=O)[C@H](CO)NC(=O)[C@@H](NC(=O)[C@H](CCCCN)NC(=O)[C@H](CC(=O)O)NC(=O)[C@H](CO)NC(=O)[C@H](CC(C)C)NC(=O)[C@H](CC(C)C)NC(=O)[C@H](CCCNC(=N)N)NC(=O)CCCCCNC(=O)[C@H](CCCCN)NC(=O)[C@H](Cc1ccc(O)cc1)NC(=O)[C@@H](NC(=O)[C@H](Cc1ccc(O)cc1)NC(=O)[C@@H](NC(=O)[C@H](CCCCN)NC(=O)[C@H](Cc1ccccc1)NC(=O)[C@H](CCC(N)=O)NC(=O)[C@@H](N)CCSC)C(C)C)[C@@H](C)O)C(C)C)[C@@H](C)CC)[C@@H](C)CC)C(=O)O		5 µM	inactive	

More lines, main results first:

IC100 (Escherichia coli [1])	IC100 (Escherichia coli [2])	SMILES	Activity (Escherichia coli [1])	Activity (Escherichia coli [2])
60 µM	15 µM	CC[C@H](C)[C@H](NC(=O)CNC(=O)[C@H](Cc1c[nH]c2ccccc12)NC(=O)[C@H](Cc1ccccc1)NC(=O)[C@H](CCSC)NC(=O)[C@H](CC(C)C)NC(=O)[C@H](CC(N)=O)NC(=O)[C@@H](NC(=O)[C@H](C)NC(=O)[C@H](CC(N)=O)NC(=O)[C@H](CCCCN)NC(=O)[C@@H](NC(=O)[C@H](CC(=O)O)NC(=O)[C@H](CC(N)=O)NC(=O)[C@H](CCC(=O)O)NC(=O)[C@H](CCCNC(=N)N)NC(=O)[C@H](Cc1cnc[nH]1)NC(=O)[C@@H](N)CO)[C@@H](C)CC)[C@@H](C)CC)C(=O)O		
40 µM	15 µM	CC[C@H](C)[C@H](NC(=O)CNC(=O)[C@H](Cc1c[nH]c2ccccc12)NC(=O)[C@H](Cc1ccccc1)NC(=O)[C@H](CCSC)NC(=O)[C@H](CC(C)C)NC(=O)[C@H](CC(N)=O)NC(=O)[C@@H](NC(=O)[C@H](C)NC(=O)[C@H](CC(N)=O)NC(=O)[C@H](CCCCN)NC(=O)[C@@H](NC(=O)[C@H](CC(=O)O)NC(=O)[C@H](CC(N)=O)NC(=O)[C@H](CCC(=O)O)NC(=O)[C@H](CCCNC(=N)N)NC(=O)[C@H](Cc1cnc[nH]1)NC(=O)[C@H](CO)NC(=O)CCCCCNC(=O)[C@H](CCCCN)NC(=O)[C@H](Cc1ccc(O)cc1)NC(=O)[C@@H](NC(=O)[C@H](Cc1ccc(O)cc1)NC(=O)[C@@H](NC(=O)[C@H](CCCCN)NC(=O)[C@H](Cc1ccccc1)NC(=O)[C@H](CCC(N)=O)NC(=O)[C@@H](N)CCSC)C(C)C)[C@@H](C)O)[C@@H](C)CC)[C@@H](C)CC)C(=O)O		
